Measured values as given in publication PMC8385569 (JACC: Basic to Translational Science, 2021).

Legend:
[1] = system: isolated human whole blood; assay: Human blood assay, cytokine and FPR2 mRNA expression; assay type: cell-based; conditions: for increase in IL-10 mRNA levels / increase in MCP-1 mRNA versus control: isolated human whole blood; for increase in IL-10 mRNA levels: average
[2] = system: BioGel-elicited peritoneal macrophages; assay: Zymosan phagocytosis assay; assay type: cell-based, mouse
[3] = system: rat myocardial ischemia-reperfusion injury; assay: Rat ischemia-reperfusion study, 6 weeks; assay type: in vivo; conditions: 1 mg/kg, rat I/R
Outline: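 Male Sprague Dawley rats, 6-7 weeks old, underwent coronary ischemia-reperfusion and received test compound at 1 mg/kg for 6 weeks. Hearts were arrested in diastole, removed and mounted on a modified Langendorff apparatus. Passive LV pressure-volume relationships were recorded ex vivo.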

[4] = system: isolated human neutrophils; assay: Apoptosis assay of isolated human neutrophils activated with SAA; assay type: cell-based; conditions: co-incubation with BMS-986235 and SAA, relative to SAA-only treatment
[5] = system: mouse permanent coronary artery occlusion model; assay: Mouse MI 28-day treatment, survival and histomorphometry; assay type: in vivo
human FPR1 = target: T1, human FPR1 (Homo sapiens, UniProt P21462); assay: BRET biosensor signaling, HEK293 cells expressing human FPR1; assay type: cell-based
T1 sequence (P21462 1-350): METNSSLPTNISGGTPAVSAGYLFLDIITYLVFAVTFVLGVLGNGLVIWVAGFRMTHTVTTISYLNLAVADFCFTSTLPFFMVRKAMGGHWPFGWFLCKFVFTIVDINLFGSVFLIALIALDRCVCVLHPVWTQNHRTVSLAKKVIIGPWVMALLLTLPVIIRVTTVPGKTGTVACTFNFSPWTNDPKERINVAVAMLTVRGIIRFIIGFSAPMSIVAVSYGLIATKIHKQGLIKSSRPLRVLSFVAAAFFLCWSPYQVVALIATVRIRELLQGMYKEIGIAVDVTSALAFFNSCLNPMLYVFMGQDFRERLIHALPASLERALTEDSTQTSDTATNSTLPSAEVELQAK

[6] = system: rat myocardial infarction (permanent coronary artery occlusion); assay: Rat MI permanent coronary artery occlusion, 6 weeks; assay type: in vivo; conditions: 1 mg/kg once per day
Outline: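 Male Sprague Dawley rats, 6-7 weeks old, had permanent coronary artery occlusion by suture under ketamine/xylazine and isoflurane anesthesia. They received test compound at 1 mg/kg once daily for 6 weeks. LV volumes were measured by echocardiography. Terminally, under isoflurane, a 2.5-F conductance catheter was placed in the LV via right carotid cutdown, with parallel-conductance correction.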

[7] = system: noninfarcted rats challenged with LPS; assay: Acute LPS challenge in rat, IL-10; assay type: in vivo; conditions: 1 mg/kg
Outline: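 Adult male Sprague Dawley rats, 6-7 weeks old, without infarction, were dosed with test compound at 1 mg/kg and challenged with LPS. The read-out was IL-10 induction. Blood compound levels were taken 1.5 to 3 hours after dosing.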

[8] = system: differentiated HL-60 cells; assay: Chemotaxis assay; assay type: cell-based, human
Outline: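 In vitro chemotaxis toward test compound was measured in differentiated HL-60 cells: parental, FPR1-deficient and FPR2 KO lines. EC50 came from a nonlinear concentration-response curve.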

human FPR2 = target: T2, human FPR2 (Homo sapiens, UniProt P25090); assay: BRET biosensor signaling, HEK293 cells expressing human FPR2; assay type: cell-based; conditions: Gαi1, Gαi2, Gαi3, GαoA, GαoB biosensors; FPR2 relative to FPR1
T2 sequence (P25090 1-351): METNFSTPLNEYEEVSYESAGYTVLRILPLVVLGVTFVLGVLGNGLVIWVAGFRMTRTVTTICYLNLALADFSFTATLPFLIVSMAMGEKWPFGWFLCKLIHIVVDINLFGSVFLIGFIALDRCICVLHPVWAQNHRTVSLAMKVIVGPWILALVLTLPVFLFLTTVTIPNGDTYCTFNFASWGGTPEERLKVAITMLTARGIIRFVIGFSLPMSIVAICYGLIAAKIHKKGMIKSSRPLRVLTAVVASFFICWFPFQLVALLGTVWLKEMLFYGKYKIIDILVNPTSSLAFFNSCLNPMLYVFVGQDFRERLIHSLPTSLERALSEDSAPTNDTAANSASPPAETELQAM
Outline: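 HEK293 cells transiently expressed human FPR1 or FPR2 with Gαi1, Gαi2, Gαi3, GαoA or GαoB BRET biosensors, and test compound was titrated. EC50 came from a nonlinear concentration-response curve fit. Selectivity ratio was FPR2 EC50/FPR1 EC50.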

[9] = system: mouse myocardial infarction (permanent LAD ligation); assay: Mouse MI early short-term treatment, cardiac flow cytometry; assay type: in vivo; conditions: 3 mg/kg, 3 days post MI, mouse heart
Outline: (§1)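 Male C57BL/6 mice, 10-12 weeks old, had the LAD permanently occluded by suture under ketamine/xylazine anesthesia and isoflurane ventilation. Test compound, 3 mg/kg, was given by oral gavage once daily, starting 24 hours post MI. Hearts were analyzed about 3 days after occlusion.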

[10] = system: rat myocardial infarction (permanent coronary artery occlusion); assay: Rat MI 5 days, immunohistochemistry of peri-infarct zone; assay type: in vivo; conditions: 1 mg/kg, 5 days post-artery ligation
HL-60 cells = assay: Oxidative burst assay; assay type: cell-based, human
[11] = system: mouse myocardial infarction (permanent LAD ligation); assay: Mouse MI early short-term treatment, histology and in situ hybridization; assay type: in vivo; conditions: 3 mg/kg, 3 days post MI
Outline: as §1

How did the “increase in IL-10 mRNA levels” value ([1]; 0.1 μM) turn out when `COc1cc(F)c([C@@H]2CNC(=O)[C@H]2NC(=O)Nc2ccccc2)c(F)c1` [BMS-986235, 1-((3S,4R)-4-(2,6-difluoro-4-methoxyphenyl)-2-oxopyrrolidin-3-yl)-3-phenylurea] was run?
The value was 3 fold.

And the “increase in MCP-1 mRNA versus control” value ([1]; 1 μM)?
Its value is 28 fold.

And the “increase in MCP-1 mRNA versus control” value ([1]; 10 μM)?
Its value is 54 fold.

And the “increase in IL-10 mRNA levels” value ([1]; 10 μM)?
Its value is 6 fold.

And the “induction of FPR2 mRNA” value ([1]; any concentration (0.01-10 µM))?
The value was “no significant induction”.

And the “induction of IL-6 mRNA” value ([1]; any concentration (0.01-10 µM))?
The value was “no significant induction”.

And the “induction of IL-8 mRNA” value ([1]; any concentration (0.01-10 µM))?
The value was “no significant induction”.

And the “induction of TNFα mRNA” value ([1]; any concentration (0.01-10 µM))?
The value was “no significant induction”.

And the “phagocytosis response above control macrophages” value ([2]; FPR2 KO-derived peritoneal macrophages)?
The value was “minimal response”.

What about the Ymax zymosan phagocytosis ([2]; WT-derived peritoneal macrophages) of the same compound?
Its Ymax zymosan phagocytosis is about 100%.

What about the “ex vivo LV pressure-volume curve vs vehicle” value [3] of the same compound?
The value was “left shifted”.

What about the “reduction of LV volume at end-diastole” value [3] of the same compound?
Its value is 26%.

What about the “reduction of LV volume at end-systole” value [3] of the same compound?
Its value is 42%.

What about the “transmural thickness of the infarct wall relative to vehicle” value [3] of the same compound?
The value was “without altering”.

And the “viable myocardium at the distal end of the MI” value [3]?
The value was “trend toward increased”.

What about the “% Viable Myocardium across infarct wall, increase vs vehicle” value ([3]; Mid MI region) of the same compound?
Its value is 31%.

What about the “% Viable Myocardium across infarct wall, increase vs vehicle” value ([3]; Proximal MI region) of the same compound?
Its value is 31%.

What about the “reduction of percentage of viable neutrophils” value [4] of the same compound?
The value was 12%.

What about the “mortality over the 4 week study” value ([5]; 3 mg/kg once a day oral) of the same compound?
Its value is “significant reduction”.

And the “reduction of infarct scar size relative to vehicle” value ([5]; 3 mg/kg, 4 weeks of treatment)?
The value was about 55%.

What about the “BRET signal for Gα12 and Gα13” value (human FPR1) of the same compound?
Its value is “minimal to no increase”.

What about the “Infarct Wall Thickness, change vs vehicle” value [6] of the same compound?
The value was “+38%”.

What about the “LV End Diastolic Volume (echocardiography), change vs vehicle” value [6] of the same compound?
The value was -26%.

And the “LV End Systolic Volume (echocardiography), change vs vehicle” value [6]?
Its value is -29%.

And the “Scar Area, change vs vehicle” value [6]?
The value was -26%.

And the IL-10 induction [7]?
The IL-10 induction was “efficacious dose”.

And the “concentrations at which chemotaxis attenuation was observed” value ([8]; HL-60 FPR1 KO, bell-shaped response)?
Its value is over 120 nM.

And the enhancement in chemotaxis ([8]; HL-60 FPR2 KO line)?
The enhancement in chemotaxis was “no enhancement”.

What about the “selectivity ratios (FPR2 EC50/FPR1 EC50)” value (human FPR2) of the same compound?
The value was 164- to 614 fold.

What about the “number of total macrophages relative to vehicle” value [9] of the same compound?
The value was “unchanged”.

What about the “myocardial CD206 levels at peri-infarct zone versus vehicle” value [10] of the same compound?
Its value is “relative increases”.

And the “myocardial IL-10 levels at peri-infarct zone versus vehicle” value [10]?
Its value is “relative increases”.

And the Ymax oxidative burst (HL-60 cells; HL-60 FPR1 KO line)?
Its Ymax oxidative burst is 38%.

And the oxidative burst activity (HL-60 cells; HL-60 FPR2 KO line)?
The oxidative burst activity was “abolished”.

What about the Ymax oxidative burst (HL-60 cells; HL-60 cells expressing both receptors) of the same compound?
Its Ymax oxidative burst is 97%.

What about the EC50 (HL-60 cells; Homo sapiens, HL-60, read-out: EC50 oxidative burst) of the same compound?
The EC50 was 130 nM.

And the “arginase-1 mRNA within peri-infarct border zone, fold vs vehicle” value [11]?
Its value is “+6.4 fold”.
